Published values pooled from the literature.
Each line is one published result; the experiments were not run side by side.
Target: Receptor tyrosine-protein kinase erbB-2 (ERBB2, Homo sapiens, UniProt P04626)

Compound | test | setting | remaining binding [%]
COc1cnc(Nc2cccc(S(N)(=O)=O)c2)nc1N1CCN(c2ccccc2)C(=O)C1 | binding, competition with immobilised ligand | 1 µM | 100
C[C@@H]1CN(c2ccc3ncc(-c4ccc5[nH]nc(C6CC6)c5c4)n3n2)C[C@H](C)O1 | binding, competition with immobilised ligand | 50 nM | 87
Nc1cnc(N2CCc3cc(S(=O)(=O)Nc4c(F)cc(Cl)cc4F)cc(N4CCCC4=O)c32)nc1 | cell-free assay, competition with immobilised ligand | 1 µM | 100
FC(F)(F)Oc1cccc(-c2cnc3ccc(-c4ccncc4)nn23)c1 | cell-free assay, competition with immobilised ligand | 5 µM | 57
CNCc1ccccc1-c1csc([C@H](C)Nc2nc(C)nc3cc(OC)c(OC)cc23)c1 | cell-free assay, competition with immobilised ligand | 1 µM | 100
O=C(Nc1c[nH]nc1C(=O)NC1CCNCC1)c1cc(F)cc(F)c1 | binding, competition with immobilised ligand | 1 µM | 69
O=C(Nc1ccc(Oc2ccc(F)cc2)cc1)N1CCc2ncccc2[C@H]1c1ccc(F)cc1 | cell-free assay, competition with immobilised ligand | 1 µM | 100
CN(C)c1nccc(-c2cnn3ncccc23)n1 | binding | 1 µM | 100
O=C(NCCCN1CCOCC1)c1ccc(Nc2nccc(-c3cc4ccccc4s3)n2)cc1 | binding, competition with immobilised ligand | 1 µM | 93
CNC(=O)Nc1ccc2c(c1)[C@@]1(CC2)OC(=O)N(CC(=O)N(Cc2ccc(F)cc2)[C@@H](C)C(F)(F)F)C1=O | cell-free assay, competition with immobilised ligand | 1 µM | 98
CCN1CCN(Cc2ccc(C(=O)Nc3ccc(C)c(Oc4ccc5c(c4)CC(=O)N5)c3)cc2C(F)(F)F)CC1 | binding, competition with immobilised ligand | 1 µM | 80
O=C(c1ccc(Nc2ncc(Cl)c(-c3ccc(Cl)s3)n2)cc1)N1CCC(N2CCCC2)CC1 | binding, competition with immobilised ligand | 1 µM | 82
COc1cc(-c2cn(C3CCc4c(F)cccc4N(CC(F)(F)F)C3=O)nn2)ccc1-n1cnc(C)c1 (stereo not drawn) | cell-free assay, competition with immobilised ligand | 1 µM | 100
COc1cnc(Nc2cccc(S(N)(=O)=O)c2)nc1N1CCN(c2ccccc2)CC1 | binding, competition with immobilised ligand | 1 µM | 100
O=C(c1ccc(Nc2nccc(-c3cc4ccccc4s3)n2)cc1)N1CCC(N2CCCC2)CC1 | binding, competition with immobilised ligand | 1 µM | 90
c1cncc(-c2cccc(Nc3nccc(NC4CCCCC4)n3)c2)c1 | binding, competition with immobilised ligand | 10 µM | 51
Cc1cnn2ncc(-c3ccnc(N(C)C)n3)c2c1 | binding | 1 µM | 94
COc1cc(-c2cn(C3CCc4ccccc4N(CC(F)(F)F)C3=O)nn2)ccc1-n1ccc(C)n1 (stereo not drawn) | cell-free assay, competition with immobilised ligand | 1 µM | 100
C[C@@H]1CCN(c2nccc(-c3cnn4ncccc34)n2)C1 | binding | 1 µM | 90
C[C@@H](c1ccc(-n2cnc3c(N)ncnc32)cc1)N1CCc2nn(C)c(Cc3ccccc3)c2C1=O | binding, competition with immobilised ligand | 0.1 µM | 81
CN(C)c1ncc(F)c(-c2cnn3ncccc23)n1 | binding | 1 µM | 98
C=CC(=O)N1CCC(C(=O)NCC(=O)N2CCN(c3nc(-c4cnc(N)nc4C(F)F)nc(N4CCOCC4)n3)CC2)CC1 | binding, competition with immobilised ligand | 1 µM | 70
N#CC1(c2ccccn2)CCN(Cc2cc(C(=O)N3CCCC3)c(=O)n3ccccc23)CC1 | cell-free assay, competition with immobilised ligand | 1 µM | 95
N[C@H]1CCN(c2nccc(-c3cnn4ncccc34)n2)C1 | binding | 1 µM | 84
